Results on one compound are retold here after ChEMBL document CHEMBL4414545, “Beta-Glucuronidase Catalyzes Deconjugation and Activation of Curcumin-Glucuronide in Bone” (J Nat Prod, 2019).

Each structure is given as a SMILES string. Calls of active or inactive are those of the source. No cut-off for these calls is given here.

The test system of data set [1] is RAW264.7. Description: Inhibition of RANKL-induced osteoclastogenesis in murine RAW264.7 cells assessed as formation of TRAP positive multinucleated osteoclasts at 30 uM pretreated for 4 hrs followed by RANKL addition measured after 72 hrs. Conditions: Mus musculus. Format: functional, cell-based. The procedure, abridged: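 RAW 264.7 cells, used within 10 passages, were seeded at 5×10^3/well in DMEM with 10% FBS and allowed to adhere overnight at 37°C. Cells were pretreated 4 h with aglycone curcumin or curcumin-glucuronide, then given RANKL (50 ng/mL final) for 72 h. TRAP-positive multinucleated osteoclasts were counted, n=4/group.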

Data set [2] addresses T1, Klotho (Homo sapiens, UniProt Q9UEF7).
T1 sequence (Q9UEF7 whole entry): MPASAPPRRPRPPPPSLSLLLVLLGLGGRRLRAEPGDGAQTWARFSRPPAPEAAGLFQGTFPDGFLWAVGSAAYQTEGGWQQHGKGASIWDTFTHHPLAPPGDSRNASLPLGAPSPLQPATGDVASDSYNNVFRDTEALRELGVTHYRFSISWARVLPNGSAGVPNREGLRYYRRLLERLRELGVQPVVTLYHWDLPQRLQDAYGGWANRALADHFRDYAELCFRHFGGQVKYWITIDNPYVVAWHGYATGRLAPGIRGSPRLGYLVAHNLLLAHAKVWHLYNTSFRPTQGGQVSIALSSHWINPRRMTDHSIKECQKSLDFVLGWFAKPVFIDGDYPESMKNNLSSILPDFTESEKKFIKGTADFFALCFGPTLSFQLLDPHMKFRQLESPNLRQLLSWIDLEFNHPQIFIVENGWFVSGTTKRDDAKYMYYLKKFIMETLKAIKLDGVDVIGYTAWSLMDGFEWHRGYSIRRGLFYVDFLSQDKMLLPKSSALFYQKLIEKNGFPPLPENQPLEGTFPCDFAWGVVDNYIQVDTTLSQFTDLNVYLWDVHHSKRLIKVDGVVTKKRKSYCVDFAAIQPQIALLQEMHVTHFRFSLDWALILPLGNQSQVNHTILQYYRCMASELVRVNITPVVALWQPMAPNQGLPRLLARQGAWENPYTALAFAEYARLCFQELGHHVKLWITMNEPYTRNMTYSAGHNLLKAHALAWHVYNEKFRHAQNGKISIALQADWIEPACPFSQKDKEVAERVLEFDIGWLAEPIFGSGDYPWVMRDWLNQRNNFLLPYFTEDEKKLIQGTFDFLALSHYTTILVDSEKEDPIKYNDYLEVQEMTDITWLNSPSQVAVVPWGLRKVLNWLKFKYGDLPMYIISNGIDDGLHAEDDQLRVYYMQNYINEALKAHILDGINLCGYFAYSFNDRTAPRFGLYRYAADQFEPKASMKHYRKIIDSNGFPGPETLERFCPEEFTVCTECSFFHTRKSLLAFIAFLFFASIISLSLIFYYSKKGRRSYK
As to the kind of experiment: Prodrug conversion assessed as recombinant human alpha-klotho mediated curcumin-glucuronide hydrolysis incubated for 24 hrs by LC-MS analysis. Format: ADME. The gist of the method:
(§1)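 Recombinant human GUSB or α-klotho, 5 μg/mL (15 nM or 45 nM active enzyme), was incubated with curcumin-glucuronide (459 nM) for 24 h at 37°C at pH 5 in enzyme-optimized buffer. Reactions were stopped with HCl and extracted by HLB. Remaining glucuronide and formed aglycone were measured by LC/MS and expressed as % of enzyme-free control, n=3/group.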

Data set [3] has as its target T2, Beta-glucuronidase (Homo sapiens, UniProt P08236).
T2 sequence (P08236 whole entry): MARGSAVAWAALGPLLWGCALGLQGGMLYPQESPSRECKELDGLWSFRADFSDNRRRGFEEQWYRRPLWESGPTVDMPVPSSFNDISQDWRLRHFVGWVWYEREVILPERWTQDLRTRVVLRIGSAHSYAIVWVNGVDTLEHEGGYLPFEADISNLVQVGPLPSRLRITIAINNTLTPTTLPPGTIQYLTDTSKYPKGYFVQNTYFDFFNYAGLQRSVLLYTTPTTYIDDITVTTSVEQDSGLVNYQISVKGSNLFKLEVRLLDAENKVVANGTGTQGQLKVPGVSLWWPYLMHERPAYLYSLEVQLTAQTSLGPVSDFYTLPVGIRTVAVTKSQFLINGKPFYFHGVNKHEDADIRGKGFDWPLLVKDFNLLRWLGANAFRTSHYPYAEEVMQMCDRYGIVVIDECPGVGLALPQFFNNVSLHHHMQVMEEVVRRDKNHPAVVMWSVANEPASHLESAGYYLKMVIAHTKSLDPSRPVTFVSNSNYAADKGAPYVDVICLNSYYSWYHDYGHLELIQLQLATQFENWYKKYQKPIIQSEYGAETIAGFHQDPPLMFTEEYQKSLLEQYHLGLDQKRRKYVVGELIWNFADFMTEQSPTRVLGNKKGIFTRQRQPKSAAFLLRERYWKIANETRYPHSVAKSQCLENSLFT
As to the kind of experiment: Prodrug conversion assessed as recombinant human C-terminal His6-tagged beta-glucuronidase mediated curcumin-glucuronide hydrolysis incubated for 24 hrs by LC-MS analysis. As to conditions: isolated protein. Format: ADME. The procedure, abridged:
as §1

Data set [4] concerns the target T3, Beta-glucuronidase (Mus musculus, UniProt P12265).
T3 sequence (P12265 whole entry): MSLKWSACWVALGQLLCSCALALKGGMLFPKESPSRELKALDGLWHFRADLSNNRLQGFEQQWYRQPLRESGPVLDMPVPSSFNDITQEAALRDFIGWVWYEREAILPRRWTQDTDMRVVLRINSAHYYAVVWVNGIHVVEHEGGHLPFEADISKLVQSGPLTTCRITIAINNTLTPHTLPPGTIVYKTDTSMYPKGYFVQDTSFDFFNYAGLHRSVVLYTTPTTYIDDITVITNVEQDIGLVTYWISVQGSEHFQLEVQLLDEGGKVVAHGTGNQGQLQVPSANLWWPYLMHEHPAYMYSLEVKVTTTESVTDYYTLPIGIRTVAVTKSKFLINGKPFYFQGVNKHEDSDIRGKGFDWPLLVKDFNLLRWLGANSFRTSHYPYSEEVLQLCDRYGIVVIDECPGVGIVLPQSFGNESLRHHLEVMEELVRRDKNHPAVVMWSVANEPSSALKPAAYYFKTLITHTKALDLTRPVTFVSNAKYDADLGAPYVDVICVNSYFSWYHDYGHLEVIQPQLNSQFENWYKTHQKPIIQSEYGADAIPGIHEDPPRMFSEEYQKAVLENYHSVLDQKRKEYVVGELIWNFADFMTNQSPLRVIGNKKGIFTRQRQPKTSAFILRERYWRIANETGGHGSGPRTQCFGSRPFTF
Description: Prodrug conversion in C57BL/6J mouse bone marrow assessed as beta-glucuronidase mediated stabilization of aglycone curcumin at 0.5 uM administered via oral gavage incubated for 30 mins followed by resuspension in sodium acetate buffer at pH 5 measured after 2 hrs in presence of saccharolactone by LC-MS analysis. The data set is classed as ADME. Conditions: in vivo, pH 5, 0.5 µM.

In the case of `COc1cc(/C=C/C(=O)CC(=O)/C=C/c2ccc(O[C@@H]3O[C@H](C(=O)O)[C@@H](O)[C@H](O)[C@H]3O)c(OC)c2)ccc1O`, the inhibition entry in data set [1] was “inactive”. Moreover, the Drug metabolism in data set [2] was 75%; in data set [3], over 99%; in data set [4], “Metabolite_Detected”.
